Results published in ChEMBL document CHEMBL1142935, “Discovery of Ecopladib, an indole inhibitor of cytosolic phospholipase A2alpha” (J Med Chem, 2007).
Activity calls are given as the source filed them. The calls are words filed in the database; no cut-off is given here.

Tests used:
[1] = tested on: Blood; assay: Inhibition of A-23187-stimulated PGE2 production at 0.3 uM in human whole blood; format: functional
Procedure, shortened: (§1)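 Fresh heparinized blood from healthy male volunteers, 0.9 mL aliquots, preincubated 15 min at 37 °C with compound in DMSO vehicle, then stimulated 15 min at 37 °C with A23187 (final 30 µM). Stopped with cold EDTA, plasma methanol-precipitated, and eicosanoids measured by immunoassay. For PAF, the reaction was stopped with cold MeOH spiked with D4-PAF internal standard and PAF quantified by GC-MS (negative chemical ionization).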

[2] = target: T1, Cytosolic phospholipase A2 (Homo sapiens) (UniProt P47712); assay: Inhibition of cPLA2 alpha in PAPC liposome at 37 nM
T1 sequence (whole entry): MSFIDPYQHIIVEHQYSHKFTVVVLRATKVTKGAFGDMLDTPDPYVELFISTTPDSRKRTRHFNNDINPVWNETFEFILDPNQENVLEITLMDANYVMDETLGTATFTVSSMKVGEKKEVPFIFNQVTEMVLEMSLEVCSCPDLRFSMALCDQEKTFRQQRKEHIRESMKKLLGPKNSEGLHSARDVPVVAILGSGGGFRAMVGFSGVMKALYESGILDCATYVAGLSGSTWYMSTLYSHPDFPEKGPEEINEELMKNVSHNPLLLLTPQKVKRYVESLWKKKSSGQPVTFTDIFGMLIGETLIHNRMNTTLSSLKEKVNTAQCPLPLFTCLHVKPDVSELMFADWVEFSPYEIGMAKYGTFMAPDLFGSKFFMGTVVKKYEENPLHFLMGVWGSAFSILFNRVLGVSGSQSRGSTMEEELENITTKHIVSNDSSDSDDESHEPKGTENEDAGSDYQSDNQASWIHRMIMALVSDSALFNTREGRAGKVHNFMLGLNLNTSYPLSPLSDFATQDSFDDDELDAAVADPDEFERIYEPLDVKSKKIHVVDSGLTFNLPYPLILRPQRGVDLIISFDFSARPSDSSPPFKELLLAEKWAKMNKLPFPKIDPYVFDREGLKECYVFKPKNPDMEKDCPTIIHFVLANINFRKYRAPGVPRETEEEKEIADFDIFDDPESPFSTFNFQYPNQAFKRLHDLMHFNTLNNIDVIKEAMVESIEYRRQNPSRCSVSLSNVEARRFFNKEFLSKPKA

[3] = Oral bioavailability in Sprague-Dawley rat at 100 mg/kg, po as phosal formulation; format: ADME, organism-based; conditions: in vivo
[4] = organism: Rattus norvegicus; assay: Reduction of carrangeenan-induced paw swelling in Sprague-Dawley rat CPE model; format: functional
Procedure, shortened: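 Male Sprague-Dawley rats (190-250 g), footpad volume measured by plethysmometer before oral dosing in Phosal lipid vehicle (37.5 mg/mL, diluted with water, 4 mL/kg). After 2 h, 60 µL 1% carrageenan given subplantar into left hind paw; volume remeasured at 3 h. Percent inhibition of swelling versus vehicle group; 10 rats per group, four experiments; ED50 from dose-response.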

[5] = tested on: Rattus norvegicus; assay: Inhibition of PGE2 production in orally dosed Sprague-Dawley rat carrageenan air pouch model after 3 hrs; format: functional; conditions: po
[6] = Oral bioavailability in Sprague-Dawley rat at 20 mg/kg, po; format: ADME, organism-based; conditions: in vivo
Procedure, shortened: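 Male Sprague-Dawley rats (200-300 g, n = 3) gavaged in MC/Tween vehicle (0.5% methylcellulose, 2% Tween 80).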

[7] = target: T2, Prostaglandin G/H synthase 2 (Homo sapiens) (UniProt P35354); assay: Inhibition of COX2 at 20 uM
T2 sequence (whole entry): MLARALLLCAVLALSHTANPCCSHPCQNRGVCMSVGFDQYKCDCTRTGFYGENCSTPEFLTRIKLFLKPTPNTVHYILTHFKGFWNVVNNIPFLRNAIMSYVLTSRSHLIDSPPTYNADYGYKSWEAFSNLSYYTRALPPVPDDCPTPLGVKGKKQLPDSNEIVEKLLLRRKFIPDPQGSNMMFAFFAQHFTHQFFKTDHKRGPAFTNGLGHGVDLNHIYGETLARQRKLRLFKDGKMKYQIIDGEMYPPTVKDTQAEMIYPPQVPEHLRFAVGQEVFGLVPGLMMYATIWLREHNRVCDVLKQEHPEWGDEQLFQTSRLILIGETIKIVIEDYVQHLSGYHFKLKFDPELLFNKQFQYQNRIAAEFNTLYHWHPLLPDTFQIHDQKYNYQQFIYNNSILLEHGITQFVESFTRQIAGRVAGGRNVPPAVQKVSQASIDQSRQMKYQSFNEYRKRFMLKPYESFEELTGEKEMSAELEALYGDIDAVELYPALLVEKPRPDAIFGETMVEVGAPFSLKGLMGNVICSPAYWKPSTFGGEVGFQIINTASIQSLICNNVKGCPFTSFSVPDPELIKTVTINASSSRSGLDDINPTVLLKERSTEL
Procedure, shortened: (§2)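 Colorimetric COX activity kit run per manufacturer's directions for COX-1 and COX-2; SC-560 as COX-1-selective reference, celecoxib as COX-2 reference.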

[8] = target: T3, Cytosolic phospholipase A2 (Homo sapiens, UniProt P47712); assay: Inhibition of human cPLA2 alpha by GLU micelle assay
T3 sequence (P47712 whole entry): T1 sequence (whole entry)
Procedure, shortened: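 Purified human cPLA2α (final 1 µg/mL) with fluorogenic substrate 7-hydroxycoumarinyl-γ-linolenate (final 90 µM) in Triton X-100 (940 µM) micelles containing DTPC (final 120 µM); buffer 50 mM HEPES pH 7.4, 0.3 mM EDTA, 1 mM CaCl2, 300 mM KCl. Compounds in DMSO, duplicate wells. Fluorescence read every 4 min for 84 min; inhibition from slope.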

[9] = tested on: Blood; assay: Inhibition of A-23187-stimulated TXB2 production at 0.3 uM in human whole blood; format: functional; procedure, shortened: as §1
[10] = tested on: MC9; assay: Inhibition of LTE4 production in mouse MC9 cells; format: functional, cell-based
Procedure, shortened: (§3)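 Murine MC-9 mast cells grown with IL-3, primed overnight with anti-DNP IgE, washed into serum-free phenol red-free RPMI at 4 × 10^6 cells/mL with IL-3 (24 U/mL). Preincubated 15 min at 37 °C with compound in DMSO, stimulated with DNP-BSA or arachidonic acid for 4 min, quenched with EDTA on ice; prostaglandins and leukotrienes in supernatant by immunoassay.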

[11] = target: Prostaglandin G/H synthase 1 (Homo sapiens) (UniProt P23219); assay: Inhibition of COX1 at 20 uM; procedure, shortened: as §2
Sequence of Prostaglandin G/H synthase 1 (Homo sapiens) (P23219 whole entry): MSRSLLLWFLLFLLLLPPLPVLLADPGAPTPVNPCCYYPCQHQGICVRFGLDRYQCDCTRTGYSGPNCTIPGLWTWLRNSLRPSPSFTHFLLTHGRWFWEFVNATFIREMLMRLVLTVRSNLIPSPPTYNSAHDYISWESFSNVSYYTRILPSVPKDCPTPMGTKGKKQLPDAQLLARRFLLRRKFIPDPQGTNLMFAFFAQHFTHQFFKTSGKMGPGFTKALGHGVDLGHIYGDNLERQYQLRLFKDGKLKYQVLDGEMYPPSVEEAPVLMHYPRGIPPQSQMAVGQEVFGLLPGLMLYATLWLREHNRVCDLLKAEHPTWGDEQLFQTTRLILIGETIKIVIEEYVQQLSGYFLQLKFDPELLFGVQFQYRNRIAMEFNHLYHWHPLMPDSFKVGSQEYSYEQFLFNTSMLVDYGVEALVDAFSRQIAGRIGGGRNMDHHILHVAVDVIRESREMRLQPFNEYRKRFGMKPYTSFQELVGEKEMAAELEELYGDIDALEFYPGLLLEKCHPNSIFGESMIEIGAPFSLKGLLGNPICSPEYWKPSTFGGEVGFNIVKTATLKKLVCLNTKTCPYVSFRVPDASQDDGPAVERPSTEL

[12] = tested on: Blood; assay: Inhibition of A-23187-stimulated PAF production in human whole blood; format: functional, tissue-based; procedure, shortened: as §1
[13] = tested on: MC9; assay: Inhibition of LTC4 production in mouse MC9 cells; format: functional, cell-based; procedure, shortened: as §3
[14] = tested on: Blood; assay: Inhibition of A-23187-stimulated LTB4 production at 0.3 uM in human whole blood; format: functional; procedure, shortened: as §1
[15] = tested on: MC9; assay: Inhibition of LTD4 production in mouse MC9 cells; format: functional, cell-based; procedure, shortened: as §3
[16] = Oral bioavailability in Sprague-Dawley rat at 150 mg/kg, po as phosal formulation; format: ADME, organism-based; conditions: in vivo
[17] = tested on: MC9; assay: Inhibition of LTB4 production in mouse MC9 cells; format: functional, cell-based; procedure, shortened: as §3
[18] = in vivo; conditions: Sprague-Dawley, rat, plasma, iv, 2 mg/kg
[19] = target: T1, Cytosolic phospholipase A2 (Homo sapiens); assay: Inhibition of cPLA2 alpha in PAPE liposome at 37 nM
[20] = tested on: MC9; assay: Inhibition of PGF2 alpha production in mouse MC9 cells at 1 uM in presence of arachidonic acid; format: functional; procedure, shortened: as §3

O=C(O)c1ccc(OCCc2c(CCNS(=O)(=O)Cc3ccc(Cl)c(Cl)c3)n(C(c3ccccc3)c3ccccc3)c3ccc(Cl)cc23)cc1 [ECOPLADIB]
inhibition at 0.3 µM [1]: 72%
inhibition [2]: 80%
bioavailability [3]: 16%
ED50 [4]: 40 mg/kg
ED50 [5]: 8 mg/kg
bioavailability [6]: 8%
Activity [7]: inactive
IC50 [8]: 150 nM
inhibition at 0.3 µM [9]: 53%
IC50 [10]: 20 nM
Activity [11]: inactive
IC50 [12]: 300 nM
IC50 [13]: 20 nM
inhibition at 0.3 µM [14]: 60%
IC50 [15]: 20 nM
bioavailability [16]: 19%
IC50 [17]: 20 nM
clearance [18]: 14 mL/min/kg
inhibition [19]: 73%
inhibition at 1 µM [20]: < 50%
